Measured values as given in PMC8542630 (Cell chemical biology, 2021).

Experiments:
Hs-dynein 1 [1] = target: T1, Hs-dynein 1 (Homo sapiens, UniProt Q14204); experiment: Radioactive ATPase assay, basal ATPase activity of Hs-dynein 1; type: biochemical
Outline: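 Hs-dynein 1 motor construct (N-terminal His6, aa 1320–4646) at 30 nM, without microtubules. Radioactive ATPase reaction ran for 45 min with test compound. Percent inhibition was obtained by normalising the ATPase rate with compound to DMSO control.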

Hs-dynein 1 [2] = target: T1, Hs-dynein 1; experiment: Radioactive ATPase assay, microtubule-stimulated ATPase activity of Hs-dynein 1; type: biochemical
Outline: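 Radioactive ATPase assay with Hs-dynein 1 (His6, aa 1320–4646; 30 nM) in the presence of microtubules. Reaction time was 45 min, and rates with test compound were normalised to DMSO control.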

Dm-spastin = Dm-spastin (Drosophila melanogaster, UniProt Q8I0P1, DEL311-372); experiment: NADH-coupled steady-state ATPase assay, Dm-spastin; type: biochemical, D. melanogaster
Mm-VCP/p97 = Mm-VCP/p97 (Mus musculus, UniProt Q01853); experiment: NADH-coupled steady-state ATPase assay, Mm-VCP/p97; type: biochemical, M. musculus
Sequence of Mm-VCP/p97 (Q01853 whole entry): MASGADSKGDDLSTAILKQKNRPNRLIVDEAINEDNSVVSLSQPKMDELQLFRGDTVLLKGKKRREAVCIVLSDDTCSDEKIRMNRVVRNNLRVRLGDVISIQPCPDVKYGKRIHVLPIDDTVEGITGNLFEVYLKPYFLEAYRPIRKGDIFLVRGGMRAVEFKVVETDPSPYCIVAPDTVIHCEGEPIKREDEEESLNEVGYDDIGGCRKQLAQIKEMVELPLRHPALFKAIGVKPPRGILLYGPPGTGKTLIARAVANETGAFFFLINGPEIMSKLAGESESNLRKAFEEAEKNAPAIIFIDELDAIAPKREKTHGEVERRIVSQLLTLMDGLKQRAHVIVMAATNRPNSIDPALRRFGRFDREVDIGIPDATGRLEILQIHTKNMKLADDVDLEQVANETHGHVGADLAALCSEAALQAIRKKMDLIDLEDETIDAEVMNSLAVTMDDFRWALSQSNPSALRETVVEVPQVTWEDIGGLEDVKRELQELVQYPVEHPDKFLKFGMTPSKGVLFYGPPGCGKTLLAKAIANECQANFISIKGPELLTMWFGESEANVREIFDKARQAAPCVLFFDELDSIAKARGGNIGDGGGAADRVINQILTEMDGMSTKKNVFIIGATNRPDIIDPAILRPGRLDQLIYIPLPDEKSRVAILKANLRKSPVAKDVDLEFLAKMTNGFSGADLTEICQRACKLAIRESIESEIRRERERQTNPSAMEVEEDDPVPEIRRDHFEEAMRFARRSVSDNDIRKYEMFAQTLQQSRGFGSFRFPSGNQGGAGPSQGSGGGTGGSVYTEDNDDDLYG

Hs-FIGL1 = target: T2, Hs-FIGL1 (Homo sapiens, UniProt Q6PIW4); experiment: NADH-coupled steady-state ATPase assay, Hs-FIGL1; type: biochemical, H. sapiens
T2 sequence (Q6PIW4 288-674): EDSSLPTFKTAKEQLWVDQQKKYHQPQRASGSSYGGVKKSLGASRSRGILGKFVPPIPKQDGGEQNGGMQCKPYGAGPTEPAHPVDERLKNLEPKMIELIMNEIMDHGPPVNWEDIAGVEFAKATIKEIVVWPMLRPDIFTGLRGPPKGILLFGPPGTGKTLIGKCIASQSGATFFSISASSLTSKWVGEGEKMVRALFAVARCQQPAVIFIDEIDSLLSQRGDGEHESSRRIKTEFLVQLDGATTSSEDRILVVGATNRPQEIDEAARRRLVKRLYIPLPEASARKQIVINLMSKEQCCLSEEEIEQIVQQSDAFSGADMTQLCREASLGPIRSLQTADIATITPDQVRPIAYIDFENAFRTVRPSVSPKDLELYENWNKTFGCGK
Outline: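 Recombinant Hs-FIGL1 (50 nM; E. coli-expressed) in 25 mM Na-MES pH 6.5, 70 mM KOAc, 20 mM (NH4)2SO4, 5 mM Mg(OAc)2, 1 mM TCEP, 0.01% Triton X-100, with NADH/PEP/pyruvate kinase/lactate dehydrogenase coupling system. Protein preincubated 10 min at RT with test compound, then MgATP added. NADH fluorescence (ex 340, em 440 nm) slope converted to ATPase rate with an ADP standard curve.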

GFP-Sc-Dyn = GFP-Sc-Dyn (Saccharomyces cerevisiae, UniProt P36022); experiment: NADH-coupled steady-state ATPase assay, GFP-Sc-Dyn basal ATPase; type: biochemical, S. cerevisiae
Sc-Dyn-lyso = Sc-Dyn-lyso (Saccharomyces cerevisiae, UniProt P36022); experiment: NADH-coupled steady-state ATPase assay, Sc-Dyn-lyso; type: biochemical, S. cerevisiae
Outline: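 Ten-dose DMSO serial dilution of test compound (stock top 4 mM) was preincubated 10 min at RT. MgATP (10 mM stock) started the reaction, and NADH fluorescence slopes were converted via an ADP standard curve.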

[3] = target: T3, GFP-Sc-Dyn AAA4 E/Q (E2819Q) (Saccharomyces cerevisiae, UniProt P36022, E2819Q); experiment: NADH-coupled steady-state ATPase assay, GFP-Sc-Dyn AAA4 E/Q mutant; type: biochemical, S. cerevisiae
[4] = target: GFP-Sc-Dyn AAA4 E/Q (E2819Q); experiment: as above; type: biochemical, S. cerevisiae; details: 1 mM MgATP, n=3
[5] = target: Sc-Dyn-lysoMut (AAA1 E/Q) (Saccharomyces cerevisiae, UniProt P36022, E1849Q); experiment: Microscale thermophoresis; type: binding, S. cerevisiae
[6] = target: GFP-Sc-Dyn AAA1 E/Q (E1849Q) (Saccharomyces cerevisiae, UniProt P36022, E1849Q); experiment: Microscale thermophoresis; type: binding, S. cerevisiae
[7] = target: GFP-Sc-Dyn AAA3 E/Q (E2488Q) (Saccharomyces cerevisiae, UniProt P36022, E2488Q); experiment: Microscale thermophoresis; type: binding, S. cerevisiae
[8] = target: T3, GFP-Sc-Dyn AAA4 E/Q (E2819Q); experiment: Microscale thermophoresis; type: binding, S. cerevisiae
[9] = target: GFP-Sc-Dyn V2391S/M2732S (AAA3_V-S/AAA4_M-S) (Saccharomyces cerevisiae, UniProt P36022, M2732S/V2391S); experiment: Microscale thermophoresis; type: binding

T1 sequence (Q14204 1320-4646): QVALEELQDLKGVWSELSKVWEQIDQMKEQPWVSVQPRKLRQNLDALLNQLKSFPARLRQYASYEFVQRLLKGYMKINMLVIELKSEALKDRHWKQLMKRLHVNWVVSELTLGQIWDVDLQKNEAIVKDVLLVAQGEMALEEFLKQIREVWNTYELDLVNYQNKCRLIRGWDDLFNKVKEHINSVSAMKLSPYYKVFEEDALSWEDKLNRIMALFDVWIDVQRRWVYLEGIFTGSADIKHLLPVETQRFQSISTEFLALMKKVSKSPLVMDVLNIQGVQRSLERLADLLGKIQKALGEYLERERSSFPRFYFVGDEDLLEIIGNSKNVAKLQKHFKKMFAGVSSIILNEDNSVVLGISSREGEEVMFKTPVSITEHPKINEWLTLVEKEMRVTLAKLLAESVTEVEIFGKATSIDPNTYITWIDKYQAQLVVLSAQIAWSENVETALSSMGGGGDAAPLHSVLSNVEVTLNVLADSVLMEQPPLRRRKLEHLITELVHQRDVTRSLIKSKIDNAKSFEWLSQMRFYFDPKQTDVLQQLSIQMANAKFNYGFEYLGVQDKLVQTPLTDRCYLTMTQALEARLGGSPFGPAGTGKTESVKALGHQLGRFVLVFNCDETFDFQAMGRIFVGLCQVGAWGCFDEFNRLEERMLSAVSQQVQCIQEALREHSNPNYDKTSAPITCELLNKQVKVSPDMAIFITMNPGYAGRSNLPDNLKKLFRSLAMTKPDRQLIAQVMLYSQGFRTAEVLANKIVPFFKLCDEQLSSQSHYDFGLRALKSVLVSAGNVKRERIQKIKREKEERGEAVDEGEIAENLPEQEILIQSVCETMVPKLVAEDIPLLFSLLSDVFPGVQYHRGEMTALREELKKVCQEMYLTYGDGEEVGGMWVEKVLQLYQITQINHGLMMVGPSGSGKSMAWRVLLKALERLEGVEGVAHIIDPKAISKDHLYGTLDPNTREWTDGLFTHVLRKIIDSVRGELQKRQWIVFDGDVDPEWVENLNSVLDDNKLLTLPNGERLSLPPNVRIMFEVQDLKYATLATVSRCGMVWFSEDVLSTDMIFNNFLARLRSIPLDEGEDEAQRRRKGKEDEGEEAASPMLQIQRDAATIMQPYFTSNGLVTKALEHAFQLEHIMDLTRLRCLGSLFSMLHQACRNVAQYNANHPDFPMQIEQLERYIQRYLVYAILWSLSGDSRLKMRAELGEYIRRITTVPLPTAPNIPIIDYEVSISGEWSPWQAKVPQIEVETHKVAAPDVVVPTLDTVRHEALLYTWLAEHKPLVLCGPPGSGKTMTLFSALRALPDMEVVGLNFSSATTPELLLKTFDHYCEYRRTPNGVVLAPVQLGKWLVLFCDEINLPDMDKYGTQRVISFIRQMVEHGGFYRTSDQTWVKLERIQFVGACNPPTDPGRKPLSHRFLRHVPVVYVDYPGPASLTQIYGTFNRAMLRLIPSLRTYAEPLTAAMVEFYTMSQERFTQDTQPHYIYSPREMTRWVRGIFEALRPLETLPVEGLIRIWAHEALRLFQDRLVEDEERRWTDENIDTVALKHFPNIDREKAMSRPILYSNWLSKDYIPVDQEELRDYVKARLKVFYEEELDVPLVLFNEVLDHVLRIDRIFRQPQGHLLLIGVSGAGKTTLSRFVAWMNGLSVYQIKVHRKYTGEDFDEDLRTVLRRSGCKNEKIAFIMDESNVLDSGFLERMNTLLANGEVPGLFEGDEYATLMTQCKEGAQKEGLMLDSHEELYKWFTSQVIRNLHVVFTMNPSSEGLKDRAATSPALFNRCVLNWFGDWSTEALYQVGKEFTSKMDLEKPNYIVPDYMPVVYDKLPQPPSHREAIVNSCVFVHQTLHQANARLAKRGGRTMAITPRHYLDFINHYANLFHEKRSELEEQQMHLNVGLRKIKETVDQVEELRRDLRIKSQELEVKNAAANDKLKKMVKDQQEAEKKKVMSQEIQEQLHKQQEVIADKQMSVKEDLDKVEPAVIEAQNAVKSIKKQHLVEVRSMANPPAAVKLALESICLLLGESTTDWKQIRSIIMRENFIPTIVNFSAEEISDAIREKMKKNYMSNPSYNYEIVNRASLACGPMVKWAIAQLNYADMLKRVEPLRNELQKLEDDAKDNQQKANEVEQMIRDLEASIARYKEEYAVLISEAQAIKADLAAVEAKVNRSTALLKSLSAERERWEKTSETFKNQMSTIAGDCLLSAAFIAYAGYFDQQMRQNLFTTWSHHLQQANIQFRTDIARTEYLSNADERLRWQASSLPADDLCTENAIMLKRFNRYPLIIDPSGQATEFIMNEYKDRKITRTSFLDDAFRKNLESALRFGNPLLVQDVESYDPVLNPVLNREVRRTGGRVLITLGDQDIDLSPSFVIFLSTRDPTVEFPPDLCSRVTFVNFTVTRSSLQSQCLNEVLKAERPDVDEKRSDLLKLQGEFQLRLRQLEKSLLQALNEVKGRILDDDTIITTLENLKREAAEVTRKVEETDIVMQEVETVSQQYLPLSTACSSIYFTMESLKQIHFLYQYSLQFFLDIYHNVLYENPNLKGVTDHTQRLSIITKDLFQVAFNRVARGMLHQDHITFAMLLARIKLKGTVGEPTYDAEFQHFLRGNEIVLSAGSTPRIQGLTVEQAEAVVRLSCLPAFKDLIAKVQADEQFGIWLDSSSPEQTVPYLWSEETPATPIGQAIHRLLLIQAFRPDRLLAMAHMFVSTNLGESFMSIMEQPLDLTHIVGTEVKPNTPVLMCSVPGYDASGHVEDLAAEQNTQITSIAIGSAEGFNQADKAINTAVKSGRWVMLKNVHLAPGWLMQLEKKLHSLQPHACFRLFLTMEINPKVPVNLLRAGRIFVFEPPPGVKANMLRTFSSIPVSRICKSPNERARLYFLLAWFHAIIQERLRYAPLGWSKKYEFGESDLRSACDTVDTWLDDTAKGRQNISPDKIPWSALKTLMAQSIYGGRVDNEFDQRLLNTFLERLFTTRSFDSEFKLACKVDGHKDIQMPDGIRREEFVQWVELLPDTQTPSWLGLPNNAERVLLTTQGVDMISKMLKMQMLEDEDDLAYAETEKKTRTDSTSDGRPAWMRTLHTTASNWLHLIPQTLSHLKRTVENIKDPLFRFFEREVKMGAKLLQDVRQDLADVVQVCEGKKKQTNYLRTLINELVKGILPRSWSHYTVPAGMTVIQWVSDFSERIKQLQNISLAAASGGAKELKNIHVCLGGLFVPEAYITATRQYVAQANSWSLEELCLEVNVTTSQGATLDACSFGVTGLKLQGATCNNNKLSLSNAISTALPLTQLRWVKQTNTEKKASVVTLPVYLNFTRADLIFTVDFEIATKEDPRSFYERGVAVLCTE

Compound: N#Cc1c(C2(c3ccc(Cl)cc3)CC2)nn2c(=O)c(Oc3cccc(Br)c3)c[nH]c12 [compound 20, 6-(3-bromophenoxy)-2-[1-(4-chlorophenyl)cyclopropyl]-7-oxo-4H-pyrazolo[1,5-a]pyrimidine-3-carbonitrile]
- IC50 (Hs-dynein 1 [1]): 12 ± 9.3 µM
- Inhibition of Hs-dynein 1 basal ATPase activity (in words) (Hs-dynein 1 [1]; compounds tested at 20 μM, 1 mM MgATP, no microtubules, n=2): most active
- IC50 (Hs-dynein 1 [2]): ~10 µM
- Reduction of ATPase activity, Dm-spastin (Dm-spastin; 20 μM, 1 mM MgATP): < 25%
- Percent steady-state ATPase activity, Dm-spastin (Dm-spastin; compound 20 μM, mean ± SD, n=3): 88 ± 4.4%
- Reduction of ATPase activity, Mm-VCP (Mm-VCP/p97; 20 μM, 1 mM MgATP): < 25%
- Percent steady-state ATPase activity, Mm-p97 (Mm-VCP/p97; compound 20 μM, mean ± SD, n=3): 99 ± 7.9%
- Percent steady-state ATPase activity, Hs-FIGL (Hs-FIGL1; compound 20 μM, mean ± SD, n=3): 15 ± 11%
- inhibition at 20 µM (Hs-FIGL1; read-out: Inhibition of ATPase activity, Hs-FIGL1): ~85%
- IC50 (GFP-Sc-Dyn): 14 ± 1 µM
- IC50 (Sc-Dyn-lyso): 15 ± 3.1 µM
- IC50 [3]: 2.9 ± 0.3 µM
- IC50 fold lower than that of GFP-Sc-Dyn, AAA4 E/Q mutant [4]: ~ 5 fold
- EC50 [5]: 34 ± 11 µM
- EC50 [6]: 73 ± 114 µM
- Hill slope, binding to AAA1 E/Q mutant (MST) ([6]; mean ± 95% CI, n=4): 1.3 ± 0.9
- EC50 [7]: 87 ± 104 µM
- Hill slope, binding to AAA3 E/Q mutant (MST) ([7]; mean ± 95% CI, n=4): 0.8 ± 0.3
- EC50 [8]: > 200 µM
- EC50 [9]: > 100 µM
